For 9 compounds, LC100, MIC and EC50 results are on record in ChEMBL document CHEMBL1149025, “Cytotoxic and antibacterial dihydrochalcones from Piper aduncum” (1994).

Assay type in all cases: functional
In assay [1] the test system is Biomphalaria glabrata. Kind of assay: Molluscicidal activity against Biomphalaria glabrata assessed as mortality after 24 hrs by microscopy. Put shortly: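 Snails exposed to samples dissolved in 100 μl DMSO and diluted to 100 ml with distilled H₂O. After 24 h, snails counted dead when no heartbeat was seen under the microscope.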
Assay [2] relates to Micrococcus luteus. Description: Antibacterial activity against Micrococcus luteus ATCC 9341 by bioautographic assay. Put shortly: (§1)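 Overnight 37° nutrient-broth cultures; the developed TLC plate was dipped in the bacterial suspension and held moist at 37° for 20 h. It was then sprayed with 0.5% iodonitrotetrazolium chloride in H₂O and kept a further 4 h moist at 37°. Pure compounds were spotted (3 mm) at 0.1–5 μg in CH₂Cl₂, with chloramphenicol as positive control.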

Assay [3] concerns Bacillus subtilis. Kind of assay: Antibacterial activity against Bacillus subtilis ATCC 6633 by bioautographic assay. Put shortly: as §1
Assay [4] relates to Escherichia coli. Kind of assay: Antibacterial activity against Escherichia coli ATCC 25922 by bioautographic assay. Put shortly: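 Bioautography used an overnight 37° nutrient-broth culture, and the developed TLC plate was dipped in the suspension. It was incubated moist at 37° for 6 h, sprayed with 0.5% aqueous iodonitrotetrazolium chloride, then kept moist at room temperature for 15 h. White zones against pink colonies marked inhibition. Pure compounds were spotted (3 mm) at 0.1–5 μg in CH₂Cl₂, with chloramphenicol as positive control.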

Assay [5] has as its system KB. Kind of assay: Cytotoxicity against human KB cells after 72 hrs. The following applies: read-out: ED50 (the source's name). The gist of the method: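 KB cells were grown in BME with 10% heat-inactivated FBS at 37° under 5% CO₂. Samples in DMSO (final 0.5%) were added at log growth phase, at five concentrations, for 72 h. Growth was measured by protein determination as a percentage of DMSO-only controls, corrected for starting cell number. Assays were run in duplicate, and ED₅₀ was taken from semilogarithmic plots of the averaged data.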

≈ marks a conversion by molar mass, not a printed value. A value given as a limit tells only on which side of the number the result lay.

For `COc1cc(O)c(C(=O)CCc2ccccc2)c(O)c1`, in assay [1], the LC100 is listed as >30 ppm. The MIC in assay [2] was 0.3 µg; in assay [3], 0.3 µg; in assay [4], >5 µg. Also, the EC50 in assay [5] was > 10 µg/mL.

Regarding `COC(=O)c1ccc2c(c1)C[C@H](C(C)(C)O)O2` [ANODENDROIC ACID METHYL ESTER], the values for the MIC in assay [2], in assay [3] and in assay [4] were >5 µg, 3.2 µg and >5 µg, respectively. For the same compound, the EC50 in assay [5] was > 10 µg/mL.

For `COc1cc(O)c(C(=O)CCc2ccc(O)cc2)c(O)c1` [ASEBOGENIN], the LC100 in assay [1] is on record as 12 ppm. In addition, the MIC in assay [2] is 0.6 µg; in assay [3], 0.1 µg; in assay [4], >5 µg. Also, in assay [5], the EC50 is > 10 µg/mL.

On to `O=C(N[C@H](CO)[C@H](O)c1ccc([N+](=O)[O-])cc1)C(Cl)Cl` [CHLORAMPHENICOL], for which the MIC in assay [2] is 0.05 µg; in assay [3], 0.02 µg; in assay [4] it was 0.05 µg.

`COC(=O)c1ccc(O)c(C(C=C(C)C)c2c(OC)cc(O)c(C(=O)CCc3ccccc3)c2O)c1` (stereo not given) [PIPERADUNCIN A]: the results for the MIC in assay [2], in assay [3] and in assay [4] were 1.6 µg, 1.6 µg and >5 µg, respectively. Besides, the EC50 in assay [5] was 2.3 µg/mL (≈ 4.69 µM).

As for `COC(=O)c1ccc(O)c([C@H]2c3c(OC)cc(O)c(C(=O)CCc4ccccc4)c3O[C@@H]2C(C)(C)O)c1` [PIPERADUNCIN B], the values for the MIC in assay [2], in assay [3] and in assay [4] were 0.4 µg, 0.2 µg and >5 µg, respectively. The EC50 in assay [5] came to 4.7 µg/mL (≈ 9.28 µM).

In the case of `COc1cc(O)c(C(=O)CCc2ccccc2)c(O)c1Cc1c(OC)cc(O)c(C(=O)CCc2ccccc2)c1O` [PIPERADUNCIN C], the figures for the MIC in assay [2], in assay [3] and in assay [4] were 3 µg, 1.5 µg and >5 µg, respectively. Further, in assay [5], the EC50 is > 10 µg/mL.

With `COc1cc([C@@H]2c3cc4c(cc3[C@H](O)[C@H]3COC(=O)[C@H]23)OCO4)cc(OC)c1OC` [PODOFILOX], the EC50 in assay [5] is 0.0003 µg/mL (≈ 0.000724 µM).

For `COc1cc(O)c2c(c1)O[C@H](c1ccc(O)cc1)CC2=O` [SAKURANETIN], the LC100 in assay [1] is listed as >30 ppm. For the same compound, the MIC is 2 µg in assay [2], 0.5 µg in assay [3] and >5 µg in assay [4]. For the same compound, the EC50 in assay [5] was found to be 10 µg/mL (≈ 34.9 µM).
